ChEMBL document CHEMBL1671683, “Activity of linezolid in an in vitro pharmacokinetic-pharmacodynamic model using different dosages and Staphylococcus aureus and Enterococcus faecalis strains with and without a hypermutator phenotype” (Antimicrob Agents Chemother, 2010)

Key:
[1] = tested on: Enterococcus faecalis; assay: Bactericidal activity against 48 hrs peripheral compartment culture samples of Enterococcus faecalis Ef1497 MutM3 in two-compartment pharmacokinetic/pharmacodynamic model assessed as effect on bacterial count at 200 mg, bid administered as 0.5 hr infusion; assay type: functional
How it was run: (§1)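 An 18-h culture concentrated 50-fold was injected into the peripheral compartment 3 h pre-sampling (~10^8 CFU/ml E. faecalis, 10^9 S. aureus). Counts came from dilution plating (detection limit 2–3 log10 CFU/ml), expressed as Δlog CFU/ml from treatment start. Run in duplicate.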

[2] = Residual concentration at the end of the administration interval in two-compartment pharmacokinetic/pharmacodynamic model at 600 mg, bid administered as 0.5 hr infusion over 24 hrs; assay type: ADME; conditions: in vivo, iv
[3] = Elimination half-life in healthy human at 600 mg, iv, bid administered as 0.5 hr infusion; assay type: ADME, organism-based; conditions: in vivo, read-out: beta t1/2 (converted)
[4] = tested on: Enterococcus faecalis; assay: Bactericidal activity against 2 hrs peripheral compartment culture samples of Enterococcus faecalis Ef1497 MutM3 in two-compartment pharmacokinetic/pharmacodynamic model assessed as effect on bacterial count at 600 mg, bid administered as 0.5 hr infusion; assay type: functional; how it was run: as §1
[5] = tested on: Enterococcus faecalis; assay: Bactericidal activity against 12.5 hrs peripheral compartment culture samples of Enterococcus faecalis Ef1497 MutM3 in two-compartment pharmacokinetic/pharmacodynamic model assessed as effect on bacterial count at 600 mg, bid administered as 0.5 hr infusion; assay type: functional; how it was run: as §1
[6] = tested on: Enterococcus faecalis; assay: AUBC (0 to 24 hrs) in Enterococcus faecalis Ef1497 in two-compartment pharmacokinetic/pharmacodynamic model at 800 mg, bid administered as 0.5 hr infusion for 2 days; assay type: functional
How it was run: (§2)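 Hollow-fibre two-compartment model in cation-adjusted, protein-free MH broth at 37°C. Human total-plasma linezolid profile simulated as 0.5-h infusion every 12 h for 48 h. Concentrated 18-h culture injected into the peripheral compartment 3 h before first sample, giving about 10^8 (E. faecalis) or 10^9 (S. aureus) CFU/ml. Viable counts by dilution plating over 0–24 h. Area indices calculated versus growth control curve. Duplicate runs.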

[7] = tested on: Enterococcus faecalis; assay: Bactericidal activity against 48 hrs peripheral compartment culture samples of Enterococcus faecalis ATCC 29212 in two-compartment pharmacokinetic/pharmacodynamic model assessed as effect on bacterial count at 200 mg, bid administered as 0.5 hr infusion; assay type: functional; how it was run: as §1
[8] = Mean residence time in two-compartment pharmacokinetic/pharmacodynamic model at 200 mg, bid administered as 0.5 hrs infusion; assay type: ADME, organism-based; conditions: iv
[9] = tested on: Enterococcus faecalis; assay: T>MIC in Enterococcus faecalis Ef1497 in two-compartment pharmacokinetic/pharmacodynamic model at 600 mg, bid administered as 0.5 hr infusion for 2 days; assay type: functional
[10] = tested on: Enterococcus faecalis; assay: Bactericidal activity against 48 hrs peripheral compartment culture samples of Enterococcus faecalis Ef1497 MutM3 in two-compartment pharmacokinetic/pharmacodynamic model assessed as effect on bacterial count at 600 mg, bid administered as 0.5 hr infusion; assay type: functional; how it was run: as §1
[11] = tested on: Staphylococcus aureus; assay: Bactericidal activity against 13 hrs peripheral compartment culture samples of Staphylococcus aureus RN4220 in two-compartment pharmacokinetic/pharmacodynamic model assessed as effect on bacterial count at 600 mg, bid administered as 0.5 hr infusion; assay type: functional; how it was run: as §1
[12] = tested on: Enterococcus faecalis; assay: Bactericidal activity against 14 hrs peripheral compartment culture samples of Enterococcus faecalis Ef1497 MutM3 in two-compartment pharmacokinetic/pharmacodynamic model assessed as effect on bacterial count at 600 mg, bid administered as 0.5 hr infusion; assay type: functional; how it was run: as §1
[13] = tested on: Enterococcus faecalis; assay: Bactericidal activity against 12 hrs peripheral compartment culture samples of Enterococcus faecalis Ef1497 in two-compartment pharmacokinetic/pharmacodynamic model assessed as effect on bacterial count at 800 mg, bid administered as 0.5 hr infusion; assay type: functional; how it was run: as §1
[14] = tested on: Enterococcus faecalis; assay: ABBC (0 to 24 hrs) in Enterococcus faecalis Ef1497 MutM3 in two-compartment pharmacokinetic/pharmacodynamic model at 200 mg, bid administered as 0.5 hr infusion for 2 days; assay type: functional; how it was run: as §2
[15] = tested on: Enterococcus faecalis; assay: Bactericidal activity against 24 hrs peripheral compartment culture samples of Enterococcus faecalis Ef1497 in two-compartment pharmacokinetic/pharmacodynamic model assessed as effect on bacterial count at 800 mg, bid administered as 0.5 hr infusion; assay type: functional; how it was run: as §1
[16] = tested on: Enterococcus faecalis; assay: T>MIC in Enterococcus faecalis ATCC 29212 in two-compartment pharmacokinetic/pharmacodynamic model at 600 mg, bid administered as 0.5 hr infusion for 2 days; assay type: functional
[17] = AUC in two-compartment pharmacokinetic/pharmacodynamic model at 800 mg, bid administered as 0.5 hr infusion over 24 hrs; assay type: ADME; design: time < 24 hr, dose 800 mg; conditions: in vivo, iv
[18] = tested on: Enterococcus faecalis; assay: Bactericidal activity against 24 hrs peripheral compartment culture samples of Enterococcus faecalis Ef1497 MutM3 in two-compartment pharmacokinetic/pharmacodynamic model assessed as effect on bacterial count at 200 mg, bid administered as 0.5 hr infusion; assay type: functional; how it was run: as §1
[19] = tested on: Staphylococcus aureus; assay: Bactericidal activity against 12.5 hrs peripheral compartment culture samples of Staphylococcus aureus RN4220 in two-compartment pharmacokinetic/pharmacodynamic model assessed as effect on bacterial count at 600 mg, bid administered as 0.5 hr infusion; assay type: functional; how it was run: as §1
[20] = tested on: Enterococcus faecalis; assay: ABBC (0 to 24 hrs) in Enterococcus faecalis Ef1497 in two-compartment pharmacokinetic/pharmacodynamic model at 600 mg, bid administered as 0.5 hr infusion for 2 days; assay type: functional; how it was run: as §2
[21] = tested on: Enterococcus faecalis; assay: Bactericidal activity against 48 hrs peripheral compartment culture samples of Enterococcus faecalis ATCC 29212 in two-compartment pharmacokinetic/pharmacodynamic model assessed as effect on bacterial count at 600 mg, bid for every 12 hrs administered as 0.5 hrs infusion; assay type: functional; how it was run: as §1
[22] = Mean residence time in two-compartment pharmacokinetic/pharmacodynamic model at 600 mg, bid administered as 0.5 hr infusion over 24 hrs; assay type: ADME, organism-based; conditions: in vivo, iv
[23] = tested on: Enterococcus faecalis; assay: Bactericidal activity against 2 hrs peripheral compartment culture samples of Enterococcus faecalis ATCC 29212 in two-compartment pharmacokinetic/pharmacodynamic model assessed as effect on bacterial count at 600 mg, bid administered as 0.5 hr infusion; assay type: functional; how it was run: as §1
[24] = tested on: Enterococcus faecalis; assay: AUBC (0 to 24 hrs) in Enterococcus faecalis ATCC 29212 in two-compartment pharmacokinetic/pharmacodynamic model at 200 mg, bid administered as 0.5 hr infusion for 2 days; assay type: functional; how it was run: as §2
[25] = tested on: Enterococcus faecalis; assay: Bactericidal activity against 0.5 hrs peripheral compartment culture samples of Enterococcus faecalis Ef1497 in two-compartment pharmacokinetic/pharmacodynamic model assessed as effect on bacterial count at 600 mg, bid administered as 0.5 hr infusion; assay type: functional
How it was run: (§3)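 Two-compartment hollow-fibre model in cation-adjusted, protein-free MH broth, 37°C. Linezolid given as simulated 0.5-h infusion twice daily. Inoculum grown 18 h, concentrated 50-fold and placed in the peripheral compartment 3 h before t0. Peripheral samples at set times counted by dilution plating. First 10-fold dilution not plated, limiting detection to 2–3 log10 CFU/ml. Δlog CFU/ml taken from t0 count. Duplicates.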

[26] = Volume of distribution at steady state in two-compartment pharmacokinetic/pharmacodynamic model at 200 mg, bid administered as 0.5 hrs infusion; assay type: ADME, organism-based; conditions: iv, read-out: Vdss
[27] = Cmax in two-compartment pharmacokinetic/pharmacodynamic model at 200 mg, bid administered as 0.5 hr infusion over 24 hrs; assay type: ADME, organism-based; design: dose 200 mg; conditions: iv
[28] = tested on: Enterococcus faecalis; assay: Bactericidal activity against 0.5 hrs peripheral compartment culture samples of Enterococcus faecalis Ef1497 in two-compartment pharmacokinetic/pharmacodynamic model assessed as effect on bacterial count at 800 mg, bid administered as 0.5 hr infusion; assay type: functional; how it was run: as §3

SMILES: CC(=O)NC[C@H]1CN(c2ccc(N3CCOCC3)c(F)c2)C(=O)O1 [LINEZOLID]
- log10CFU/ml [1]: 0.79
- Drug uptake [2]: 1.26 µg/mL
- half-life [3]: 5.1 h
- log10CFU/ml [4]: -0.05
- log10CFU/ml [5]: 0.22
- AUBC [6]: 210.5 log10CFU/ml.hr
- log10CFU/ml [7]: 1.23
- MRT [8]: 8.65 h
- fT>MIC [9]: 69%
- log10CFU/ml [10]: 0.45
- log10CFU/ml [11]: -0.22
- log10CFU/ml [12]: 0.28
- log10CFU/ml [13]: -0.16
- ABBC [14]: 2.32 log10CFU/ml.hr
- log10CFU/ml [15]: -0.04
- fT>MIC [16]: 69.1%
- AUC at 24 h [17]: 47700 ng·h/mL
- log10CFU/ml [18]: 0.52
- log10CFU/ml [19]: -0.26
- ABBC [20]: -1.49 log10CFU/ml.hr
- log10CFU/ml [21]: 0.53
- MRT [22]: 8.1 h
- log10CFU/ml [23]: -0.08
- AUBC [24]: 214 log10CFU/ml.hr
- log10CFU/ml [25]: -0.01
- Vd [26]: 120 L
- Cmax [27]: 4790 ng/mL
- log10CFU/ml [28]: 0.08
